From ChEMBL document CHEMBL1135690, “Benzodiazepine receptor ligands. 7. Synthesis and pharmacological evaluation of new 3-esters of the 8-chloropyrazolo[5,1-c][1,2,4]benzotriazine 5-oxide. 3-(2-Thienylmethoxycarbonyl) derivative: an anxioselective agent in rodents” (J Med Chem, 2002)

Experiments:
[1] = biological target: GABA-A receptor; anion channel (Homo sapiens) (UniProt P14867+P47870+P18507+P28472+P48169+Q99928+Q9UN88+P34903+O00591+O14764+Q8N1C3+P18505+P78334+P47869+P31644+Q16445); assay: Percent inhibition [3H]Ro-151788 binding to Benzodiazepine receptor from bovine brain membrane at 10 uM; details: Bos taurus, target entry is the homologue from another species
[2] = biological target: GABA-A receptor; anion channel; set-up: species or system Bos taurus
[3] = system: Mus musculus; assay: Motor coordination of mouse as number of falls in 30 sec was reported after 100 mg/kg peroral dose using rotarod test; format: functional; details: route oral
In short: (§1)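 Male CD-1 mice dosed po (suspension in 1% carboxymethylcellulose, 10 mL/kg). Rota rod turning at 24 rpm; falls from the rod counted over 30 s, 25 min after drug administration.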

[4] = system: Mus musculus; assay: Percent anticonvulsant activity against pentylenetetrazole (PTZ)-induced attacks at 100 mg/kg peroral dose; format: functional; details: route oral
In short: (§2)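 Male CD-1 mice dosed po in 1% carboxymethylcellulose, 30 min before PTZ (90 mg/kg sc, in 0.9% saline). Occurrence of clonic generalized convulsions noted over 30 min; χ² analysis vs control mice.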

[5] = system: Mus musculus; assay: Anxiolytic activity in mice using light-dark box and % time spent in light was reported at 30 mg/kg peroral dose; format: functional; details: route oral
In short: (§3)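 Male CD-1 mice (22–24 g) given drug po in 1% carboxymethylcellulose (10 mL/kg). Each mouse placed in the centre of the lighted area facing away from the dark compartment and allowed to explore for 5 min; time spent in the illuminated side and number of transfers between compartments recorded. Tests run between 10:00 and 15:00.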

[6] = system: Mus musculus; assay: Anxiolytic activity in mice using light-dark box and no. of transfers between compartments were reported at 30 mg/kg peroral dose; format: functional; details: route oral; in short: as §3
[7] = system: Mus musculus; assay: Anxiolytic activity in mice using light-dark box and no. of transfers between compartments were reported at 100 mg/kg peroral dose; format: functional; details: route oral; in short: as §3
[8] = system: Mus musculus; assay: Percent anticonvulsant activity against pentylenetetrazole (PTZ)-induced attacks at 10 mg/kg peroral dose; format: functional; details: route oral; in short: as §2
[9] = system: Mus musculus; assay: Motor coordination of mouse as number of falls in […] was reported after 10 mg/kg peroral dose using rotarod test; format: functional; details: route oral
[10] = system: Mus musculus; assay: Anxiolytic activity in mice using light-dark box and no. of transfers between compartments were reported at 10 mg/kg peroral dose; format: functional; details: route oral; in short: as §3
[11] = system: Mus musculus; assay: Percent anticonvulsant activity against pentylenetetrazole (PTZ)-induced attacks at 30 mg/kg peroral dose; format: functional; details: route oral; in short: as §2
[12] = system: Mus musculus; assay: Anxiolytic activity in mice using light-dark box and % time spent in light was reported at 100 mg/kg peroral dose; format: functional; details: route oral; in short: as §3
[13] = system: Mus musculus; assay: Motor coordination of mouse as number of falls in 30 sec was reported after 30 mg/kg peroral dose using rotarod test; format: functional; details: route oral; in short: as §1
[14] = system: Mus musculus; assay: Anxiolytic activity in mice using light-dark box and % time spent in light was reported at 10 mg/kg peroral dose; format: functional; details: route oral; in short: as §3
[15] = system: Mus musculus; assay: Motor coordination of mouse as number of falls in 30 sec was reported after 3 mg/kg peroral dose using rotarod test; format: functional; details: route oral; in short: as §1
[16] = system: Mus musculus; assay: Percent anticonvulsant activity against pentylenetetrazole (PTZ)-induced attacks at 3 mg/kg peroral dose; format: functional; details: route oral; in short: as §2
[17] = Displacement of [3H]Ro-151788 from rat GABA-A receptor alpha-5-beta-3-gamma-2 subunits expressed in HEK293 cells; format: cell-based
In short: (§4)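 Recombinant rat GABA-A subtypes are stably expressed in HEK293 cells grown in MEM/EBSS with 10% FCS at 37 °C. Membranes are made in 10 mM potassium phosphate pH 7.4 and resuspended with 100 mM KCl. Incubation uses 1–2 nM [3H]Ro15-1788 with compound at 10^-9–10^-5 M (≥6 concentrations), 1 h at 4 °C. […] Ki comes from Cheng–Prusoff, n=5, in triplicate.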

[18] = Displacement of [3H]-Ro-15-1788 from rat GABA-A receptor alpha-2-beta-2-gamma-2 subunits expressed in HEK293 cells; format: cell-based; in short: as §4
[19] = system: Mus musculus; assay: Motor coordination of mouse as number of falls in 30 sec was reported after 0.3 mg/kg peroral dose using rotarod test; format: functional; details: route oral
In short: (§5)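 Male CD-1 mice are dosed po in 1% CMC (flumazenil ip). Falls from a rota rod turning at 24 rpm are counted over 30 s, 25 min after drug administration, and compared with vehicle-treated mice. Means ± SEM.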

[20] = system: Mus musculus; assay: Anxiolytic activity in mice using light-dark box and no. of transfers between compartments were reported at 3 mg/kg peroral dose; format: functional; details: route oral; in short: as §3
[21] = system: Mus musculus; assay: Anxiolytic activity in mice using light-dark box and % time spent in light was reported at 3 mg/kg peroral dose; format: functional; details: route oral; in short: as §3
[22] = system: Mus musculus; assay: Percent anticonvulsant activity against pentylenetetrazole (PTZ)-induced attacks at 1 mg/kg peroral dose; format: functional; details: route oral
In short: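 Male CD-1 mice are dosed po in 1% CMC (flumazenil ip). PTZ (90 mg/kg sc, in 0.9% saline) is injected 30 min later. Clonic generalized convulsions are scored over 30 min, with % protection compared with controls by χ2 analysis.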

[23] = system: Mus musculus; assay: Anxiolytic activity in mice using light-dark box and no. of transfers between compartments were reported at 0.3 mg/kg peroral dose; format: functional; details: route oral
In short: (§6)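 Light-dark box in male CD-1 mice. Ligands are given po in 1% CMC, flumazenil ip. Each mouse is placed in the centre of the lit area facing away from the dark one and explores for 5 min. Time in the illuminated side and number of transfers between compartments are recorded. Means ± SEM.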

[24] = Anticonvulsant activity electroshock induced convulsions and % lethality obtained at dose of 10 mg/kg; details: mouse, in vivo
[25] = system: Mus musculus; assay: Motor coordination of mouse as number of falls in 30 sec was reported after 1 mg/kg peroral dose using rotarod test; format: functional; details: route oral; in short: as §5
[26] = system: Mus musculus; assay: Anxiolytic activity in mice using light-dark box and no. of transfers between compartments were reported at 1 mg/kg peroral dose; format: functional; details: route oral; in short: as §6
[27] = system: Mus musculus; assay: Anxiolytic activity in mice using light-dark box and % time spent in light was reported at 1 mg/kg peroral dose; format: functional; details: route oral; in short: as §6

For O=C(Cc1cnn2c1n[n+]([O-])c1ccc(Cl)cc12)OCc1ccsc1, the inhibition [1] was 45%.

Compound COc1ccccc1COC(=O)c1cnn2c1nnc1ccc(Cl)cc12 has an inhibition [1] of 97% and a Ki [2] of 1.7 nM.

For O=C(OCc1ccco1)c1cnn2c1n[n+]([O-])c1ccc(Cl)cc12 [listing 1 of 2 here], the No. of falls [3] was 0.45, the Activity [4] was 27.3% and the Activity [5] was 125.02%. The No. of transfers [6] was 18.6, the No. of transfers [7] was 14 and the Activity [8] was 27.3%. For the same compound, the No. of falls [9] was 0.27, the No. of transfers [10] was 15.71 and the Activity [11] was 7.7%. It also gave an Activity [12] of 96.16%, a No. of falls [13] of 0.08 and an Activity [14] of 96.8%. For the same compound, the Ki [2] was 24.4 nM.

CCOC(=O)Cc1cnn2c1n[n+]([O-])c1ccc(Cl)cc12 showed an inhibition [1] of 53%.

CC(C)OC(=O)c1cnn2c1n[n+]([O-])c1ccc(Cl)cc12 gave an inhibition [1] of 97% and a Ki [2] of 272 nM.

O=C(OCc1cccs1)c1cnn2c1n[n+]([O-])c1ccc(Cl)cc12 gave an inhibition [1] of 93%.

CN1C(=O)CN=C(c2ccccc2)c2cc(Cl)ccc21.O=C(OCc1cccs1)c1cnn2c1n[n+]([O-])c1ccc(Cl)cc12 showed a No. of falls [15] of 0.3 and an Activity [16] of 50%.

COc1ccccc1COC(=O)Cc1cnn2c1n[n+]([O-])c1ccc(Cl)cc12 gave an inhibition [1] of 50%.

Work on CC(OC(=O)c1cnn2c1n[n+]([O-])c1ccc(Cl)cc12)c1ccccc1 (stereo not given) yielded an inhibition [1] of 95% and a Ki [2] of 138 nM.

In the case of O=C(OCc1ccco1)c1cnn2c1n[n+]([O-])c1ccc(Cl)cc12 [listing 2 of 2 here], the inhibition [1] is reported as 100%.

O=C(OCc1ccsc1)c1cnn2c1n[n+]([O-])c1ccc(Cl)cc12 gave an inhibition [1] of 97%.

For Cc1ccccc1OC(=O)CC1C=NN2c3cc(Cl)ccc3[N+]([O-])=NC12 (stereo not given), the inhibition [1] was 70%.

With Cc1ccc(-c2nc3ccc(C)cn3c2CC(=O)N(C)C)cc1 [ZOLPIDEM] the Ki [17] was greater than 1000 nM.

For O=C(OCC1CCOC1)c1cnn2c1n[n+]([O-])c1ccc(Cl)cc12 (stereo not given), the inhibition [1] was 85% and the Ki [2] was 680 nM.

Compound CN1C(=O)CN=C(c2ccccc2)c2cc(Cl)ccc21 [DIAZEPAM] has a Ki [17] of 9.8 nM, a Ki [18] of 7.8 nM and a No. of falls [19] of 0.39. The No. of transfers [20] was 16.5, the No. of falls [15] was 1.6 and the Activity [21] was 243.2%. The Activity [16] was 100%, the Activity [22] was 93.8% and the No. of transfers [23] was 22. For the same compound, the mortality [24] was 0%, the No. of falls [25] was 0.78 and the No. of transfers [26] was 23.2. For the same compound, the Activity [27] was 159.3%.

For O=C(Cc1cnn2c1n[n+]([O-])c1ccc(Cl)cc12)Oc1ccccc1, the inhibition [1] was 79%.
